Columns and labels:
[1] = biological target: T1, Adenosine receptor A3 (Homo sapiens) (UniProt P0DMS8); experiment: Percentage of blockade by 1 uM of the inhibition by 100 nM IB-MECA-inhibited cAMP accumulation in CHO cells expressing human adenosine A3 receptor.; format: functional, cell-based
T1 sequence (whole entry): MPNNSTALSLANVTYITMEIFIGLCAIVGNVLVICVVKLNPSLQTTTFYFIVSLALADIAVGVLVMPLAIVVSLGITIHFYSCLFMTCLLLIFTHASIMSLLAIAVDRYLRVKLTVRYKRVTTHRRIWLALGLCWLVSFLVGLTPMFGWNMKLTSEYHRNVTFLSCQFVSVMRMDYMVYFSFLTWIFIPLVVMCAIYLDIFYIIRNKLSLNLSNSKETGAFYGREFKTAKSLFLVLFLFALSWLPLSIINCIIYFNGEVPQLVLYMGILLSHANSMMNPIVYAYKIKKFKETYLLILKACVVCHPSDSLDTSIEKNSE
Procedure, shortened: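 CHO cells stably expressing human A3 receptor; membranes in 50 mM Tris HCl, 10 mM MgCl2, 1 mM EDTA pH 7.4 with 5 μM GTP, 0.5 mM […] and 2.0 IU/mL adenosine deaminase. Preincubated 10 min at 37 °C, then IB-MECA (100 nM) and/or antagonist with 1 mM ATP and 10 μM forskolin for 10 min. Boiled 2 min. cAMP read by [3H]cAMP competition with adrenal binding protein.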

Adenosine receptor A3 [2] = biological target: T2, Adenosine receptor A3 (Homo sapiens, UniProt P0DMS8); experiment: biochemical
T2 sequence (P0DMS8 whole entry): T1 sequence (whole entry)

Adenosine receptor A3 [3] = biological target: T2, Adenosine receptor A3; experiment: Inhibition of cAMP accumulation in CHO cells expressing human adenosine A3 receptor; format: functional, cell-based
Adenosine receptor A3 [4] = biological target: T2, Adenosine receptor A3; experiment: Displacement of [3H]MRE3008-F20 from human adenosine A3 receptor expressed in CHO cells; range 7.2-8.9; format: cell-based
Adenosine receptor A2b [5] = biological target: T3, Adenosine receptor A2b (Homo sapiens, UniProt P29275); experiment: Displacement of [3H]DPCPX from Adenosine A2b receptor expressed in HEK-293 cells; range 81-101
T3 sequence (P29275 whole entry): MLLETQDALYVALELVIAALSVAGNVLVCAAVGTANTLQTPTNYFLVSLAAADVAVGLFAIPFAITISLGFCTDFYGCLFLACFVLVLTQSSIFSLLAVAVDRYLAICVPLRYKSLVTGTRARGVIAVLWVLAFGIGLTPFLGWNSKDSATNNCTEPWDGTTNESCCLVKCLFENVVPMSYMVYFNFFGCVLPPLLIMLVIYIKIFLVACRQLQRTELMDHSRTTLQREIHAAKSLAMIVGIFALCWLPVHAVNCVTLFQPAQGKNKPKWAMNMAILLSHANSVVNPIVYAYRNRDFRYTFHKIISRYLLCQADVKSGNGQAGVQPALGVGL

[6] = biological target: Adenosine receptors; A1 & A3 (Homo sapiens) (UniProt P30542+P0DMS8); experiment: Ratio of binding affinity of human A1 receptor to that of human A3 receptor; format: protein assay
Procedure, shortened: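 Ki ratio from displacement in CHO membranes, 6–8 concentrations, n=3-6, filtration counting. A1: 1 nM [3H]DPCPX, 50 μg protein, 120 min at 25 °C, nonspecific with 10 μM CHA. A3: 1 nM [3H]MRE3008-F20, 50 μg protein, Tris/10 mM MgCl2 pH 7.4, 120 min at 4 °C, nonspecific with 1 μM MRE3008-F20.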

[7] = biological target: Adenosine receptors; A2b & A3 (Homo sapiens) (UniProt P29275+P0DMS8); experiment: Ratio of binding affinity of human A2B receptor to that of human A3 receptor; format: protein assay
Procedure, shortened: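 Ki ratio, n=3-6, 6–8 concentrations. A2B in HEK-293 membranes (20 μg): 40 nM [3H]DPCPX, 50 mM Tris HCl, 10 mM MgCl2, 1 mM EDTA, 0.1 mM benzamidine pH 7.4, 2 IU/mL adenosine deaminase, 60 min at 25 °C, nonspecific with 100 μM NECA. A3 in CHO membranes (50 μg): 1 nM [3H]MRE3008-F20, 120 min at 4 °C.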

Adenosine receptor A2b [8] = biological target: T3, Adenosine receptor A2b; experiment: Displacement of [3H]DPCPX from Adenosine A2b receptor expressed in […]; range 157-268; format: cell-based
Adenosine receptor A3 [9] = biological target: T2, Adenosine receptor A3; experiment: Inhibition of cAMP accumulation in CHO cells expressing human adenosine A3 receptor; range 2.8-8.1; format: functional, cell-based
[10] = biological target: T1, Adenosine receptor A3 (Homo sapiens); settings: CHO, 1 uM
Adenosine receptor A1 [11] = biological target: T4, Adenosine receptor A1 (Homo sapiens, UniProt P30542); experiment: Displacement of [3H]DPCPX from human adenosine A1 receptor expressed in CHO cells; range 323-378; format: cell-based
T4 sequence (P30542 whole entry): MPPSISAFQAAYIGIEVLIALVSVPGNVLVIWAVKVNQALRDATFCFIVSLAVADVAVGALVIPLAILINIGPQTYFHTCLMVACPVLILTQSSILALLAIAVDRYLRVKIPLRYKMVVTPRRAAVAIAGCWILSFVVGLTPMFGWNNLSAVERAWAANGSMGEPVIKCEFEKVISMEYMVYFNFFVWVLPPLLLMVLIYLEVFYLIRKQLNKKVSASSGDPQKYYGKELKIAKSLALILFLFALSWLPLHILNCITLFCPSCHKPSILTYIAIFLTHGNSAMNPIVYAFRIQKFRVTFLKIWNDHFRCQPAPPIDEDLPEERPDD

Adenosine receptor A3 [12] = biological target: T2, Adenosine receptor A3; experiment: biochemical; remark: listed apart in the source
Adenosine receptor A2a [13] = biological target: T5, Adenosine receptor A2a (Homo sapiens, UniProt P29274); experiment: Displacement of [3H]-SCH- 58261 from human adenosine A2A receptor expressed in CHO cells; range 1024-1396; format: cell-based
Adenosine receptor A3 [14] = biological target: T2, Adenosine receptor A3; experiment: Inhibition of cAMP accumulation in CHO cells expressing human adenosine A3 receptor; range 2.9-6.0; format: functional, cell-based
Adenosine receptor A1 [15] = biological target: T4, Adenosine receptor A1; experiment: Displacement of [3H]DPCPX from human adenosine A1 receptor expressed in CHO cells; range 269-326; format: cell-based
Adenosine receptor A3 [16] = biological target: T2, Adenosine receptor A3; experiment: Displacement of [3H]MRE3008-F20 from human adenosine A3 receptor expressed in CHO cells; range 0.27-0.34; format: cell-based
Adenosine receptor A2a [17] = biological target: T5, Adenosine receptor A2a; experiment: Displacement of [3H]-SCH- 58261 from human adenosine A2A receptor expressed in CHO cells; range 65-92; format: cell-based
Procedure, shortened: (§1)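 Membranes from CHO cells stably expressing human A2A receptor, grown in DMEM/F12 without nucleosides, resuspended in 50 mM Tris HCl, 10 mM MgCl2, pH 7.4; 50 μg protein/assay. Competition with [3H]SCH 58261 at 6–8 or more compound concentrations, 60 min at 25 °C; nonspecific binding with 50 μM NECA. Filtration on GF/B filters, scintillation counting; n=3-6.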

[18] = biological target: T1, Adenosine receptor A3 (Homo sapiens); settings: CHO, 1 uM; remark: listed apart in the source
Adenosine receptor A2b [19] = biological target: T3, Adenosine receptor A2b; experiment: Displacement of [3H]DPCPX from Adenosine A2b receptor expressed in […]; range 260-352; format: cell-based
Adenosine receptor A3 [20] = biological target: T2, Adenosine receptor A3; experiment: Displacement of [3H]MRE3008-F20 from human adenosine A3 receptor expressed in CHO cells; range 33-48; format: cell-based
Adenosine receptor A2b [21] = biological target: T3, Adenosine receptor A2b; experiment: Displacement of [3H]-DPCPX from Adenosine A2b receptor expressed in […]; range 719-895; format: cell-based
Adenosine receptor A2a [22] = biological target: T5, Adenosine receptor A2a; experiment: Displacement of [3H]-SCH- 58261 from human adenosine A2A receptor expressed in CHO cells; range 880-1160; format: cell-based; procedure, shortened: as §1
Adenosine receptor A1 [23] = biological target: T4, Adenosine receptor A1; experiment: Displacement of [3H]DPCPX from human adenosine A1 receptor expressed in CHO cells; range 81-127; format: cell-based
Adenosine receptor A3 [24] = biological target: T2, Adenosine receptor A3; experiment: biochemical; remark: listed apart in the source
Adenosine receptor A2a [25] = biological target: T5, Adenosine receptor A2a; experiment: Displacement of [3H]-SCH- 58261 from human adenosine A2A receptor expressed in CHO cells; range 2.40-3.55; format: cell-based

T5 sequence (P29274 whole entry): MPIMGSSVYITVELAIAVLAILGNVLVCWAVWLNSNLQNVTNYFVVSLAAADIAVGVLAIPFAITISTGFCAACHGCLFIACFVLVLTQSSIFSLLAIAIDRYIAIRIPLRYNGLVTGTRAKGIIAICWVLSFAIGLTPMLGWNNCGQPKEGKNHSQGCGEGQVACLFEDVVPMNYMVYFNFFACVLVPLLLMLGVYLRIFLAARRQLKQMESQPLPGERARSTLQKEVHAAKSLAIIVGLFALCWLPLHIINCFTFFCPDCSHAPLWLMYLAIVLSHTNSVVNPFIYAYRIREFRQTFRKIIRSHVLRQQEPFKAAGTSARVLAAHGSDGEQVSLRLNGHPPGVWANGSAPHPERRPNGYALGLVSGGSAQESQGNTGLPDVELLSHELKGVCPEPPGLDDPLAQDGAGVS

Nc1nc2ccc(Cl)cc2c2nc(-c3ccco3)nn12 [CGS-15943]
inhibition [1]: 30%
Ki (Adenosine receptor A3 [2]): 0.085 µM
IC50 (Adenosine receptor A3 [3]): 0.406 µM

O=C(Nc1cccc(Cl)c1)Nc1nc2nn(CCc3ccccc3)cc2c2nc(-c3ccco3)nn12
Ki (Adenosine receptor A3 [4]): 0.008 µM
inhibition [1]: 58%
Ki (Adenosine receptor A2b [5]): 0.09 µM
Ratio [6]: 6.3
Ratio [7]: 11.2

Cn1cc2c(nc(NC(=O)Nc3cccc(Cl)c3)n3nc(-c4ccco4)nc23)n1
Ki (Adenosine receptor A2b [8]): 0.205 µM
IC50 (Adenosine receptor A3 [9]): 0.0048 µM
inhibition [10]: 92%
Ki (Adenosine receptor A1 [11]): 0.35 µM
Ki (Adenosine receptor A3 [12]): 0.0004 µM
Ratio [6]: 875
Ratio [7]: 512
Ki (Adenosine receptor A2a [13]): 1.2 µM

CCCCn1cc2c(nc(NC(=O)Nc3ccc(OC)cc3)n3nc(-c4ccco4)nc23)n1
IC50 (Adenosine receptor A3 [14]): 0.0041 µM
Ki (Adenosine receptor A1 [15]): 0.296 µM
Ki (Adenosine receptor A3 [16]): 0.00032 µM
Ki (Adenosine receptor A2a [17]): 0.08 µM
inhibition [18]: 93%
Ratio [6]: 925
Ki (Adenosine receptor A2b [19]): 0.303 µM
Ratio [7]: 946

COc1ccc(NC(=O)Nc2nc3nn(CCCc4ccccc4)cc3c3nc(-c4ccco4)nn23)cc1
Ki (Adenosine receptor A3 [20]): 0.04 µM
inhibition [1]: 49%
Ki (Adenosine receptor A2b [21]): 0.802 µM
Ki (Adenosine receptor A2a [22]): 1.01 µM
Ratio [6]: 6.27
Ratio [7]: 20

Cn1cc2c(nc(N)n3nc(-c4ccco4)nc23)n1
inhibition [1]: 26%
Ki (Adenosine receptor A2b [5]): 0.09 µM
Ki (Adenosine receptor A1 [23]): 0.101 µM
Ki (Adenosine receptor A3 [24]): 0.3 µM
Ki (Adenosine receptor A2a [25]): 0.0028 µM
Ratio [6]: 0.33
Ratio [7]: 0.3

— ChEMBL document CHEMBL1133118 (J Med Chem, 2000)
